In ChEMBL document CHEMBL3751796, “Structure-Based Discovery of Novel Cyclophilin A Inhibitors for the Treatment of Hepatitis C Virus Infections” (J Med Chem, 2015):
The source made the active and inactive calls. The rule behind the calls is not given here.

Assays:
Hepatitis C virus [1] = experiment: Antiviral activity against HCV genotype 1b Con1 infected in human Huh7.5 cells assessed as inhibition of NS5A expression in membrane fractions at 2 uM by Western blot analysis; assay type: functional, organism-based; details: Hepacivirus hominis, isolate Con1, Huh-7
Procedure, shortened: (§1)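 Con1b replicon cells treated with 2 μM. Total lysates, and a membrane fraction prepared by hypotonic buffer, dounce homogenization, 220g spin and then 68 000g for 1 h at 4 °C, analyzed by Western blot for NS5A and NS5B.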

[2] = target: T1, Peptidyl-prolyl cis-trans isomerase A (Homo sapiens, UniProt P62937); experiment: Inhibition of human Cyclophilin A interaction with HCV genotype 1b Con1 NS5A in human Huh7.5 cells after 72 hrs by mammalian two-hybrid assay; assay type: cell-based; details: Huh-7
T1 sequence (P62937 whole entry, looked up): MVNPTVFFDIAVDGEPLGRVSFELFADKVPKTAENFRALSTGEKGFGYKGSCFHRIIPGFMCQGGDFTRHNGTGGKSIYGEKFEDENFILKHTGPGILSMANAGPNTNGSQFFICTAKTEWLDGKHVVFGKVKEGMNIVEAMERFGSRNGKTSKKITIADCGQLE

[3] = target: T1, Peptidyl-prolyl cis-trans isomerase A; experiment: Inhibition of human Cyclophilin A interaction with HCV genotype 1b Con1 NS5B in human Huh7.5 cells after 72 hrs by mammalian two-hybrid assay; assay type: cell-based; details: Huh-7
Mus musculus [4] = species on record: Mus musculus; experiment: Activation of calcium-dependent calcineurin phosphatase activity in ionomycin-stimulated BALB/c mouse splenocytes assessed as nuclear translocation of NFAT1 at 5 uM preincubated for 20 hrs followed by ionomycin stimulation measured after 4 hrs by DAPI staining based confocal microscopy
Procedure, shortened: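 Splenocytes were pretreated 20 h, then stimulated with ionomycin 1 μg/mL for 4 h. Fixed in 3.7% formaldehyde, permeabilized with 0.5% Triton X-100, and incubated overnight at 4 °C with anti-NFAT1 (1:100, 3% BSA). Alexa 546 secondary 1:200 for 2 h, DAPI counterstain, then confocal imaging of NFAT1 localization.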

Hepatitis C virus [5] = experiment: Antiviral activity against HCV genotype 1b Con1 infected in human Huh7.5 cells assessed as inhibition of NS5A expression in total cell lysate at 2 uM by Western blot analysis; assay type: functional, organism-based; details: Hepacivirus hominis, isolate Con1, Huh-7; procedure, shortened: as §1
Hepatitis C virus [6] = experiment: Antiviral activity against HCV genotype 1b Con1 infected in human Huh7.5 cells assessed as inhibition of NS5B expression in total cell lysate at 2 uM by Western blot analysis; assay type: functional, organism-based; details: Hepacivirus hominis, isolate Con1, Huh-7; procedure, shortened: as §1
Hepatitis C virus [7] = experiment: Antiviral activity against HCV genotype 1b Con1 infected in human Huh7.5 cells assessed as inhibition of NS5A expression at 2 uM by DAPI staining based confocal microscopy; assay type: functional, organism-based; details: Hepacivirus hominis, isolate Con1, Huh-7
Procedure, shortened: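 Con1b replicon cells treated at 2 μM. Stained with Alexa red anti-NS5A and Alexa green anti-NS5B antibodies plus DAPI, then imaged by confocal microscopy for colocalization. Images representative of at least three experiments.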

Hepatitis C virus [8] = experiment: Antiviral activity against HCV genotype 2a JFH1 infected in human Huh7.5 cells expressing GFP-fused NS5A measured 72 hrs post infection by hoechst 33342 staining based confocal microscopy; assay type: functional, organism-based, Hepacivirus hominis; details: JFH-1, Huh-7, 72 h
Hepatitis C virus [9] = experiment: Antiviral activity against HCV genotype 1b Con1 infected in human Huh7.5 cells assessed as stimulation of STAT1 mRNA expression at 2 uM incubated up to 96 hrs by qRT-PCR method; assay type: functional, organism-based; details: Hepacivirus hominis, isolate Con1, Huh-7, TDE = time-dependent effect
Procedure, shortened: (§2)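 mRNA measured by SYBR Green qRT-PCR using the 2^−ΔΔCT method, normalized to GAPDH and expressed as fold change vs controls.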

Hepatitis C virus [10] = experiment: Antiviral activity against HCV genotype 1b Con1 infected in human Huh7.5 cells assessed as stimulation of STAT2 mRNA expression at 2 uM incubated up to 96 hrs by qRT-PCR method; assay type: functional, organism-based; details: Hepacivirus hominis, isolate Con1, Huh-7, TDE = time-dependent effect; procedure, shortened: as §2
Hepatitis C virus [11] = experiment: Antiviral activity against HCV genotype 1b Con1 infected in human Huh7.5 cells assessed as stimulation of STAT2 expression at 2 uM incubated up to 96 hrs by Western blot analysis; assay type: functional, organism-based; details: Hepacivirus hominis, isolate Con1, Huh-7, TDE = time-dependent effect
Hepatitis C virus [12] = experiment: Antiviral activity against HCV genotype 1b Con1 infected in human Huh7.5 cells assessed as stimulation of OAS1 expression at 2 uM incubated up to 96 hrs by Western blot analysis; assay type: functional, organism-based; details: Hepacivirus hominis, isolate Con1, Huh-7, TDE = time-dependent effect
Hepatitis C virus [13] = experiment: Antiviral activity against HCV genotype 1b Con1 infected in human Huh7.5 cells assessed as stimulation of ISG15 expression at 2 uM incubated up to 96 hrs by Western blot analysis; assay type: functional, organism-based; details: Hepacivirus hominis, isolate Con1, Huh-7, TDE = time-dependent effect
Hepatitis C virus [14] = experiment: Antiviral activity against HCV infected in human Huh7.5 cells assessed as inhibition of IL-8 level by ELISA in presence of telaprevir; assay type: functional, organism-based; details: Hepacivirus hominis; Huh-7
Hepatitis C virus [15] = experiment: Antiviral activity against HCV infected in human Huh7.5 cells assessed as inhibition of IL-8 level by ELISA in presence of ribavirin; assay type: functional, organism-based; details: Hepacivirus hominis; Huh-7
[16] = Cytotoxicity against HCV infected human Huh7.5 cells assessed as cell death by MTT assay in presence of IFN-alpha; assay type: cell-based; details: huh-7
Hepatitis C virus [17] = experiment: Antiviral activity against HCV genotype 1b Con1 infected in human Huh7 cells xenografted in immunodeficient NOD/SCID mouse assessed as inhibition of HCV RNA level in liver at 50 mg/kg, ip up to 14 days by qRT-PCR method; assay type: functional, organism-based; details: Hepacivirus hominis, isolate Con1, Huh-7
Procedure, shortened: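 NOD/SCID mice engrafted intrasplenically with Huh7 HCV-Con1b replicon cells (1 × 10^6 in PBS). From week 6, 50 mg/kg given ip for 14 days, five mice per group. Liver HCV RNA measured by SYBR Green qRT-PCR, 2^−ΔΔCT method, normalized to GAPDH, fold change vs controls.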

Mus musculus [18] = experiment: Toxicity in NOD/SCID mouse assessed as body weight change at 50 mg/kg, ip measured up to 14 days; assay type: organism-based; details: in vivo, 336 h
Hepatitis C virus [19] = experiment: Antiviral activity against HCV genotype 1b Con1 infected in human Huh7 cells xenografted in immunodeficient NOD/SCID mouse assessed as inhibition of NS5B expression in liver at 50 mg/kg, ip up to 14 days by Western blot analysis; assay type: functional, organism-based; details: Hepacivirus hominis, isolate Con1, Huh-7
Hepatitis C virus [20] = experiment: Antiviral activity against HCV genotype 1b Con1 infected in human Huh7 cells xenografted in immunodeficient NOD/SCID mouse assessed as inhibition of NS5A expression in liver at 50 mg/kg, ip up to 14 days by DAPI staining based confocal microscopy; assay type: functional, organism-based; details: Hepacivirus hominis, isolate Con1, Huh-7
Procedure, shortened: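 Replicon-engrafted NOD/SCID mice, 50 mg/kg ip for 14 days from week 6, n=5. Paraffin liver sections incubated overnight at 4 °C with anti-human hepatocyte (Hep par 1) and anti-NS5A antibodies (1:50). Alexa 488/546 secondaries 1:100 for 2 h, DAPI 5 min, then confocal imaging.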

Hepatitis C virus [21] = experiment: Antiviral activity against HCV genotype 1b Con1 infected in human Huh7 cells xenografted in immunodeficient NOD/SCID mouse assessed as inhibition of NS5B expression in liver at 50 mg/kg, ip up to 14 days by DAPI staining based confocal microscopy; assay type: functional, organism-based; details: Hepacivirus hominis, isolate Con1, Huh-7
Mus musculus [22] = experiment: Hepatotoxicity in BALB/c mouse assessed as changes in serum aspartate transaminase level at 50 mg/kg, iv for 2 weeks by GOT kit assay; assay type: toxicity, organism-based; details: in vivo, 336 h
Mus musculus [23] = experiment: Nephrotoxicity in BALB/c mouse assessed as changes in serum creatinine level at 50 mg/kg, iv for 2 weeks; assay type: toxicity, organism-based; details: in vivo, 336 h
[24] = target: Peptidyl-prolyl cis-trans isomerase B (Homo sapiens, UniProt P23284)
Peptidyl-prolyl cis-trans isomerase B, sequence (P23284 whole entry): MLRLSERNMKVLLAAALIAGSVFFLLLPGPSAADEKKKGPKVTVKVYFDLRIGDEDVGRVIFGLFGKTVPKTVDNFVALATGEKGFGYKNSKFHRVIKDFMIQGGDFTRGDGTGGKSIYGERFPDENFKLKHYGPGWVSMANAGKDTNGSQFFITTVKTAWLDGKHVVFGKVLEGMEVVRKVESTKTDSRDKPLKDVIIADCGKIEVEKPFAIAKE

COc1cc(C(C(=O)NC2CCCCC2)N(C(=O)Cc2c[nH]c3ccccc23)c2ccc(C(C)C)cc2)cc(OC)c1OC (centres undefined)
inhibition (Hepatitis C virus [1]): Active | inhibition [2]: Active | inhibition [3]: Active | Activity (Mus musculus [4]): Active | inhibition (Hepatitis C virus [5]): Active | inhibition (Hepatitis C virus [6]): Active | inhibition (Hepatitis C virus [7]): Active | EC50 (Hepatitis C virus [8]): 1120 nM | Activity (Hepatitis C virus [9]): tde | Activity (Hepatitis C virus [10]): tde | Activity (Hepatitis C virus [11]): tde | Activity (Hepatitis C virus [12]): tde | Activity (Hepatitis C virus [13]): tde | inhibition (Hepatitis C virus [14]): Active | inhibition (Hepatitis C virus [15]): Active | Activity [16]: Non-toxic | inhibition (Hepatitis C virus [17]): Active | Activity (Mus musculus [18]): Non-toxic | inhibition (Hepatitis C virus [19]): Active | inhibition (Hepatitis C virus [20]): Active | inhibition (Hepatitis C virus [21]): Active | Activity (Mus musculus [22]): Non-toxic | Activity (Mus musculus [23]): Non-toxic | Kd [24]: 2100 nM
